PHOSPHO1 block: PubChem AID 1565; recombinant PHOSPHO1, absorbance phosphatase assay; Phosphoethanolamine/phosphocholine phosphatase (Homo sapiens), Q8TCT1; 1.1% of 290,000 active; inhibition, % at 13.3 µM; in the data active = inhibition above about 60%
KCNQ1 pot: potentiators or activators of KCNQ1 channel, primary screen, cell-based, thallium flux, high-throughput; Potassium voltage-gated channel subfamily KQT member 1 (Homo sapiens), P51787; CHO-K1 KCNQ1, thallium flux FluxOR fluorescence; active compounds read high; B-score at 10 µM; 0.35% of 310,000 active; AID 2648, 2010;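 active = fluorescence ratio B-score, a plate-corrected score, at least three library SD, with initial intensity B-score within 5 SD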
Target sequence (P51787 whole entry, looked up): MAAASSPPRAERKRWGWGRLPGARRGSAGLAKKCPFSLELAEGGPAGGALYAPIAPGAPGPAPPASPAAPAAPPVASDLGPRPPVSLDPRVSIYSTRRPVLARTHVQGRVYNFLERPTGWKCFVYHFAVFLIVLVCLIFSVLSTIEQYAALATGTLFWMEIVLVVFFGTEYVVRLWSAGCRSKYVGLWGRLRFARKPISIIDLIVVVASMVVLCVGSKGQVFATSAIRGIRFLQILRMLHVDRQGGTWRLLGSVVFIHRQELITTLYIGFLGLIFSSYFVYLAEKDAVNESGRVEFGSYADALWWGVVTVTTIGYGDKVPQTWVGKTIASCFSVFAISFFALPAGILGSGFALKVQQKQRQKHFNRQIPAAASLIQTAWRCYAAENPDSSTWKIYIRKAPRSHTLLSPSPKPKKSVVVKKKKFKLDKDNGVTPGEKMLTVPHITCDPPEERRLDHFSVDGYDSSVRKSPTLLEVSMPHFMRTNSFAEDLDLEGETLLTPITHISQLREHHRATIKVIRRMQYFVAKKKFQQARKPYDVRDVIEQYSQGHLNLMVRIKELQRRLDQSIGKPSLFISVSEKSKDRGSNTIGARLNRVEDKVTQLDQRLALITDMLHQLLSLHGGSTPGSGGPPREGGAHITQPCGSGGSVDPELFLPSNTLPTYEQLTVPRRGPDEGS
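assay system = CHO-K1 cells stably expressing KCNQ1 | medium = assay buffer, equal DMSO in all wells | timing = 37 °C overnight plating, 90-min dark dye load, 20-min compound pretreatment | measured by = kinetic FluxOR thallium fluorescence, 10-s 1-Hz baseline, 110-s post-stimulus read | measure = fluorescence change relative to baseline, converted to B score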
KCNQ1 inh: inhibitors of human KCNQ1 channel, primary screen, cell-based, thallium flux, high-throughput. Potassium voltage-gated channel subfamily KQT member 1 (Homo sapiens), P51787. CHO-K1 KCNQ1, FluxOR thallium flux fluorescence; active compounds read high. B-score at 10 µM. 1.3% of 310,000 active;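 active = compounds whose thallium flux B-score, printed positive for inhibition, exceeds three library SD while starting fluorescence stays within three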;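 note: channel opened by potassium depolarization with thallium stimulus after 20 min compound exposure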
KCNK3 block: human KCNK3 channel inhibitors, primary screen, CHO cells, FluxOR thallium flux, B-score | FluxOR fluorescence; active compounds read low | B-score at 10 µM | 0.84% of 340,000 active;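 active = B-score under library mean minus 4 SD, starting fluorescence ratio at most library mean plus 5 SD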;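 note: more negative B-score means stronger inhibition of thallium flux through KCNK3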
hERG rescue: hERG rescue from dofetilide block, primary screen, cell-based, CHO-hERG, FluxOR thallium flux, dofetilide IC70; dofetilide IC70 present; 0.51% of 310,000 active; Voltage-gated inwardly rectifying potassium channel KCNH2 (Homo sapiens), Q12809; activation (rescue from dofetilide block), less the hit threshold, % at 10 µM;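 active = activation above the mean of controls blocked by dofetilide plus 5 SD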;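 note: thallium influx through hERG after potassium depolarization seen as dye fluorescence rise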
KCNK9 inh: KCNK9 potassium channel inhibitors, primary screen, HEK293 cells, thallium flux; Potassium channel subfamily K member 9 (Homo sapiens), Q9NPC2; B-score at 10 µM; 1.2% of 310,000 active; AID 488922, 2010; FluxOR thallium flux fluorescence; active compounds read low;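 active = ratio B-score over 3 SD below the library mean, with starting fluorescence within 5 SD of its mean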;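 note: negative B-score means less thallium flux so channel inhibition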
KCNK9 block conf: KCNK9 potassium channel inhibitors, confirmation, HEK293 cells, thallium flux, duplicate | shares compounds with KCNK9 inh | FluxOR thallium flux fluorescence | inhibition, % at 10 µM | 43% of 4,900 active;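 active = thallium signal inhibited by more than 5 SD of the compound-free buffer control wells, on both duplicate plates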;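 note: 0% = assay buffer control wells without compound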
Kir2-1 spec: mouse Kir2.1 channel inhibition, confirmation, selectivity assay for KCNK9 modulator project, cell-based, HEK293, thallium flux | AID 492993, 2010 | 4% of 4,900 active | inhibition, % at 10 µM | shares compounds with KCNK9 inh | Kir2.1 cells, FluxOR thallium flux fluorescence;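 active = thallium signal drop more than 5 SD beyond the mean of the no-compound control wells, seen in both duplicate plates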;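 note: signal is fluorescence rise after thallium addition divided by baseline fluorescence; plate controls were assay buffer only for no effect and full block by chlorpromazine control for full effect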
HEK293 Tl ctr: thallium flux in non-induced HEK293 cells, confirmation, counter-screen for KCNK9 inhibitor project, cell-based, second counter screen, non-induced KCNK9-HEK293; shares compounds with KCNK9 inh; FluxOR thallium flux; inhibition, % at 10 µM; 40% of 4,900 active;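 active = thallium signal drop beyond 5 SD of the untreated control mean, on both duplicate plates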;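 note: plate controls were buffer only IC0 wells for no effect and SID17386958 at its maximal inhibitory level for full effect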
KCNK3 inh conf: retest of human KCNK3 channel inhibitors, confirmation, CHO cells, FluxOR thallium flux, triplicate; shares compounds with KCNK3 block; FluxOR fluorescence; 0% buffer, 100% carvedilol maximal block; ratio percent of control, % at 10 µM; 99% of 2,400 active;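 active = ratio percent of control, averaged over triplicates, above buffer control mean plus 5 SD, cut at about 64% in these data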;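 note: ratio is the fluorescence rise from min to max over baseline after thallium stimulus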
KCNK3 noninduced: thallium flux inhibition in non-induced cells, primary screen, counter-screen for KCNK3 inhibitor project, cell-based, non-induced KCNK3 line, FluxOR thallium, triplicate; shares compounds with KCNK3 block; 40% of 2,400 active; AID 651747, 2012; thallium flux ratio (lower = more inhibition) at 10 µM; non-induced KCNK3 parental cells; active compounds read low;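 active = thallium flux ratio, averaged over three wells, more than 5 SD below the buffer control mean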;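 note: host cells are CHO cells without KCNK3 induction; ratio is peak minus trough fluorescence over baseline then normalized to buffer controls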
* = called active by the depositor; i = inactive; . = no result shown. Shown are actives, neighbours in structure and some others; about 4% of the full set was active somewhere.

SMILES	PHOSPHO1 block	KCNQ1 pot	KCNQ1 inh	KCNK3 block	hERG rescue	KCNK9 inh	KCNK9 block conf	Kir2-1 spec	HEK293 Tl ctr	KCNK3 inh conf	KCNK3 noninduced
CCOc1ccccc1NC(=O)C(Sc1ccccc1)c1ccccc1 (configuration not stated)	15.9	i	i	-8.71*	-15.9	-8.38*	i	i	40.0%*	95.3*	0.155*
Cc1cc(NC(=S)N(CCN2CCCCC2)Cc2ccco2)ccc1Cl	16.6	i	i	-11.4*	-12.7	-8.19*	25.0%*	i	27.5%*	108.0*	i
CCCNC(=O)c1onc(CSc2ccc(F)c(F)c2)c1C(=O)NCCC	.	i	i	.	-6.6	i	.	.	.	.	.
Cc1cccc(C2c3[nH]c4ccccc4c3CCN2Cc2cccn2-c2ncccn2)c1 (configuration not stated)	-7.0	i	i	-13.7*	-32.5	-8.48*	i	i	32.5%*	113.3*	i
CC(C)c1nc(N2CCN(C(=O)c3ccccc3)CC2)c(C#N)c2c1COC(C)(C)C2	-10.5	i	i	i	-11.8	i	i	i	i	.	.
COc1cccc(-c2nn(-c3ccccc3)cc2C(=O)Nc2nccs2)c1	13.9	i	6*	-10.5*	-10.6	-15.2*	35.0%*	i	i	99.7*	0.122*
COc1ccc(OC)c(NC(=O)c2cccc(NC(=O)c3ccccc3)c2)c1	-12.5	i	i	-10.7*	-5.0	-8.98*	47.0%*	i	i	102.3*	i
O=C(CCCc1ccccc1)NCCCc1ccccc1	23.9	i	i	i	-0.5	i	i	i	i	.	.
CC1CCCCN1S(=O)(=O)c1ccc(NC(=O)c2cccs2)cc1 (configuration not stated)	2.6	i	i	i	-11.9	-8.68*	41.0%*	i	i	88.3*	i
O=C(COC(=O)CCC(=O)c1ccc(F)cc1)Nc1cccc(S(=O)(=O)N2CCCC2)c1	13.9	i	i	i	-12.1	i	i	i	i	.	.
NC(=O)CCC(NC(=O)c1ccc(Cl)cc1)C(=O)NCCc1ccc2c(c1)OCCO2 (configuration not stated)	.	.	.	i	.	.	.	.	.	.	.
CCCNC(=O)N1CCC(Cc2ccccc2)CC1	28.7	i	i	i	-5.9	i	.	.	.	.	.
COc1cccc(C(=O)C2CCCN(Cc3cccc(-n4cccn4)c3)C2)c1 (configuration not stated)	31.6	i	i	i	-14.3	i	i	i	i	.	.
COc1cccc(CNc2ccc(N3CCC(C)CC3)cc2)c1OC	-19.8	i	i	i	-2.6	i	i	i	i	.	.

Source: PubChem BioAssay
